Measurements taken from ChEMBL document CHEMBL4152233, “Design, synthesis and anthelmintic activity of 7-keto-sempervirol analogues” (Eur J Med Chem, 2018).
Active and inactive are the calls of the source.

Experiments:
[1] = tested on: Schistosoma mansoni; assay: Antischistosomal activity against adult stage of Schistosoma mansoni assessed as appearance of abnormal shaped eggs at 6.25 uM after 72 hrs by fluorescence microscopic method; type: functional, organism-based
Outline: (§1)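 Adult worm pairs from infected MF-1 mice were cultured 72 hr at 37 °C, 5% CO2, in modified DMEM with 10% FCS. At 72 hr, eggs were collected from each well, counted, pelleted at 200 x g, fixed in 10% formaldehyde in PBS, and viewed under natural light and a GFP filter.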

[2] = Cytotoxicity against human HepG2 cells after 24 hrs by MTT assay; type: cell-based
Outline: (§2)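 Cells were grown to about 80% confluence (HepG2 in BME, MDBK in EMEM, each with 10% FBS). They were seeded at 2.5 x10^4 per well and rested 24 hr, then exposed 24 hr to compound at 100–0.01 µM (1.25% DMSO). Controls were DMSO and 1% Triton X-100. Viability was read by MTT, and CC50 came from dose-response curves run in triplicate.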

[3] = tested on: Schistosoma mansoni; assay: Antischistosomal activity against schistosomula of Schistosoma mansoni at 10 uM by throughput high content image analysis; type: functional, organism-based
Outline: (§3)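 Puerto Rican (NMRI) strain cercariae were mechanically transformed to schistosomula. About 120 larvae were co-cultured with compound for 72 hr at 37 °C, 5% CO2, at 0.625% DMSO final. Controls were DMSO and auranofin. Motility and phenotype were scored by automated image analysis, with a hit threshold of ≤-0.15 (phenotype) and ≤-0.35 (motility) in ≥70% of larvae. Runs were in duplicate, and IC50 was estimated from dose-response curves.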

[4] = tested on: Fasciola hepatica; assay: Antifasciola activity against immature stage of Fasciola hepatica Italian assessed as effect on parasite motility after 72 hrs; type: functional, organism-based
[5] = tested on: Schistosoma mansoni; assay: Antischistosomal activity against adult stage of Schistosoma mansoni assessed as effect on parasite motility up to 12.5 uM after 72 hrs by microscopic method; type: functional, organism-based
Outline: (§4)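 Mice were infected percutaneously with 200 cercariae, and adults were recovered by portal perfusion at seven weeks. Three worm pairs per well in modified DMEM with 10% FCS were given compound at 50, 25, 12.5 and 6.25 µM final (0.3% DMSO) for 72 hr at 37 °C, 5% CO2. Controls were DMSO and auranofin. Worms were scored manually by microscopy at 24, 48 and 72 hr. Experiments were run in duplicate.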

[6] = tested on: Schistosoma mansoni; assay: Antischistosomal activity against adult stage of Schistosoma mansoni assessed as effect on parasite motility after 72 hrs by microscopic method; type: functional, organism-based; outline: as §4
[7] = tested on: Fasciola hepatica; assay: Antifasciola activity against adult stage of Fasciola hepatica Italian assessed as effect on parasite motility after 72 hrs; type: functional, organism-based
[8] = tested on: Fasciola hepatica; assay: Antifasciola activity against immature stage of Fasciola hepatica Italian assessed as exposure of basal lamina at 13.3 uM after 72 hrs by osmium tetroxide staining-based scanning electron microscopic method; type: functional, organism-based
[9] = tested on: Schistosoma mansoni; assay: Antischistosomal activity against male adult stage of Schistosoma mansoni assessed as loss of spinous tubercles natural shape at 25 uM after 72 hrs by osmium tetroxide staining-based scanning electron microscopic method; type: functional, organism-based
[10] = Selectivity index, ratio of IC50 for human HepG2 cells to IC50 for newly excysted juveline stage of Fasciola hepatica Italian assessed as effect on parasite motility; type: toxicity; details: read-out: Ratio IC50
Outline: (§5)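 Selectivity index was calculated as the CC50 from the HepG2 or MDBK MTT assay divided by the F. hepatica NEJ phenotype or motility IC50 from the 72 hr manual scoring assay.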

[11] = tested on: Schistosoma mansoni; assay: Antischistosomal activity against schistosomula of Schistosoma mansoni assessed as effect on parasite phenotype by throughput high content image analysis; type: functional, organism-based; outline: as §3
[12] = Selectivity index, ratio of IC50 for MDBK cells to IC50 for antischistosomal activity against schistosomula of Schistosoma mansoni assessed as effect on parasite phenotype; type: toxicity; details: cattle, read-out: Ratio IC50
Outline: (§6)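 Selectivity index was calculated as the CC50 from the HepG2 or MDBK MTT assay divided by the schistosomula phenotype or motility IC50 from the 72 hr image-based screen.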

[13] = tested on: Schistosoma mansoni; assay: Antischistosomal activity against adult stage of Schistosoma mansoni at 50 uM after 24 to 72 hrs by microscopic method; type: functional, organism-based; outline: as §4
[14] = tested on: Schistosoma mansoni; assay: Antischistosomal activity against female adult stage of Schistosoma mansoni assessed as loss of spinous tubercles natural shape at 25 uM after 72 hrs by osmium tetroxide staining-based scanning electron microscopic method; type: functional, organism-based
[15] = Selectivity index, ratio of IC50 for MDBK cells to IC50 for newly excysted juveline stage of Fasciola hepatica Italian assessed as effect on parasite phenotype; type: toxicity; details: cattle, read-out: Ratio IC50; outline: as §5
[16] = Selectivity index, ratio of IC50 for MDBK cells to IC50 for newly excysted juveline stage of Fasciola hepatica Italian assessed as effect on parasite motility; type: toxicity; details: cattle, read-out: Ratio IC50; outline: as §5
[17] = tested on: Fasciola hepatica; assay: Antifasciola activity against immature stage of Fasciola hepatica Italian assessed as sloughing of tegument at 13.3 uM after 72 hrs by osmium tetroxide staining-based scanning electron microscopic method; type: functional, organism-based
[18] = tested on: Schistosoma mansoni; assay: Antischistosomal activity against male adult stage of Schistosoma mansoni assessed as tegumental disruption throughtout the whole body at 25 uM after 72 hrs by osmium tetroxide staining-based scanning electron microscopic method; type: functional, organism-based
[19] = tested on: Schistosoma mansoni; assay: Antischistosomal activity against adult stage of Schistosoma mansoni assessed as irregular auto-fluorescence of eggs at 6.25 uM after 72 hrs by fluorescence microscopic method; type: functional, organism-based; outline: as §1
[20] = Selectivity index, ratio of IC50 for human HepG2 cells to IC50 for antischistosomal activity against schistosomula of Schistosoma mansoni assessed as effect on parasite motility; type: toxicity; details: read-out: Ratio IC50; outline: as §6
[21] = tested on: Fasciola hepatica; assay: Antifasciola activity against newly excysted juveline stage of Fasciola hepatica Italian assessed as effect on parasite phenotype after 72 hrs; type: functional, organism-based
Outline: (§7)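 NEJs came from Italian-strain metacercariae, excysted either by pepsin/HCl or by needle rupture, then 1 hr in sodium tauroglycocholate. They were plated at 25 per well in RPMI-1640 with 1% FCS. Screening was at 25 and 12.5 µM, then titration from 10 to 0.625 µM (0.16% DMSO). Controls were DMSO and 10 µM triclabendazole. Motility and phenotype were scored at 72 hr, with IC50 from dose-response curves.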

[22] = tested on: Schistosoma mansoni; assay: Antischistosomal activity against adult stage of Schistosoma mansoni assessed as loss of lateral spine in eggs at 6.25 uM after 72 hrs by fluorescence microscopic method; type: functional, organism-based; outline: as §1
[23] = Selectivity index, ratio of IC50 for human HepG2 cells to IC50 for antischistosomal activity against schistosomula of Schistosoma mansoni assessed as effect on parasite phenotype; type: toxicity; details: read-out: Ratio IC50; outline: as §6
[24] = tested on: Schistosoma mansoni; assay: Antischistosomal activity against schistosomula of Schistosoma mansoni assessed as effect on parasite motility by throughput high content image analysis; type: functional, organism-based; outline: as §3
[25] = tested on: Fasciola hepatica; assay: Antifasciola activity against immature stage of Fasciola hepatica Italian assessed as loss of spines on ventral surface at 13.3 uM after 72 hrs by osmium tetroxide staining-based scanning electron microscopic method; type: functional, organism-based
[26] = tested on: Schistosoma mansoni; assay: Antischistosomal activity against schistosomula of Schistosoma mansoni at 1 uM by throughput high content image analysis; type: functional, organism-based
[27] = Cytotoxicity against MDBK cells after 24 hrs by MTT assay; type: cell-based, Bos taurus; details: cattle; outline: as §2
[28] = tested on: Fasciola hepatica; assay: Antifasciola activity against adult stage of Fasciola hepatica Italian assessed as decoration of ventral surface by swollen tegumantal ridges and smaller spines at 40 uM after 72 hrs by osmium tetroxide staining-based scanning electron microscopic method; type: functional, organism-based
[29] = tested on: Fasciola hepatica; assay: Antifasciola activity against newly excysted juveline stage of Fasciola hepatica Italian assessed as effect on parasite motility after 72 hrs; type: functional, organism-based; outline: as §7
[30] = Selectivity index, ratio of IC50 for human HepG2 cells to IC50 for newly excysted juveline stage of Fasciola hepatica Italian assessed as effect on parasite phenotype; type: toxicity; details: read-out: Ratio IC50; outline: as §5
[31] = Selectivity index, ratio of IC50 for MDBK cells to IC50 for antischistosomal activity against schistosomula of Schistosoma mansoni assessed as effect on parasite motility; type: toxicity; details: cattle, read-out: Ratio IC50; outline: as §6
[32] = tested on: Schistosoma mansoni; assay: Antischistosomal activity against female adult stage of Schistosoma mansoni assessed as tegumental disruption throughtout the whole body at 25 uM after 72 hrs by osmium tetroxide staining-based scanning electron microscopic method; type: functional, organism-based
[33] = tested on: Schistosoma mansoni; assay: Antischistosomal activity against adult stage of Schistosoma mansoni assessed as appearance of smaller eggs at 6.25 uM after 72 hrs by fluorescence microscopic method; type: functional, organism-based; outline: as §1
[34] = tested on: Schistosoma mansoni; assay: Antischistosomal activity against schistosomula of Schistosoma mansoni at 25 uM by throughput high content image analysis; type: functional, organism-based; outline: as §3

IC50 [4]: 10.4 µM
IC50 [6]: 19.9 µM
IC50 [7]: 28.4 µM
IC50 [11]: 6.8 µM
IC50 [21]: 3.2 µM
IC50 [24]: 6.3 µM
IC50 [29]: 2.5 µM
SMILES: CC1(C)CCC[C@]2(C)c3ccc(O)cc3CC[C@@H]12
Activity [1]: Active
CC50 at 24 h [2]: 25.6 µM
Activity [3]: Active
Activity [5]: Active
Activity [8]: Active
Activity [9]: Active
selectivity ratio [10]: 10.2
selectivity ratio [12]: 4.8
Activity [13]: Active
Activity [14]: Active
selectivity ratio [15]: 10.2
selectivity ratio [16]: 13
Activity [17]: Active
Activity [18]: Active
Activity [19]: Active
selectivity ratio [20]: 4.1
Activity [22]: Active
selectivity ratio [23]: 3.8
Activity [25]: Active
Activity [26]: inactive
CC50 at 24 h [27]: 32.5 µM
Activity [28]: Active
selectivity ratio [30]: 8
selectivity ratio [31]: 5.2
Activity [32]: Active
Activity [33]: Active
Activity [34]: Active
